The subject of one series is MDA-MB-435. In words: Growth inhibition of human MDA-MB-435 cells assessed as growth percent at 10 uM incubated for 48 hrs by sulforhodamine B assay relative to control. The class given is functional. The note with it: MDA-MB-435, 48 h, read-out: Activity. (The SRB assay estimates cell density from bound dye.)
Series [1] concerns RT-112. In words: Growth inhibition of human RT112 cells at 1000 uM measured after 5 mins by Celltiter-Glo luminescent cell viability assay. The class given is functional, cell-based. In a few lines: (§1)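 Cells seeded 10000/well, 24 h, then exposed in ATCC-recommended medium to 62.5–2000 μM (two-fold steps) or vehicle for the set time (5–60 min), then normal medium. After 24 h, plates equilibrated 30 min at room temperature, CellTiter-Glo added, 2 min at room temperature, luminescence read. Survival relative to vehicle control; quadruplicate.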

The next series concerns Hs-578T. In words: Growth inhibition of human Hs 578T cells assessed as growth percent at 10 uM incubated for 48 hrs by sulforhodamine B assay relative to control. The class given is functional. The note with it: read-out: Activity.
In another series the test system is SK-MEL-2. In words: Growth inhibition of human SK-MEL-2 cells assessed as growth percent at 10 uM incubated for 48 hrs by sulforhodamine B assay relative to control. The class given is functional. To be noted: SK-MEL-2, 48 h, read-out: Activity.
For series [2], the system named is RT-112. In words: Mito-toxicity in mitochondria isolated from human RT112 cells assessed as increase in cytochrome C release at 200 uM incubated for 1 hr and measured after 4 hrs incubation in preservative buffer by Western blot analysis. The class given is functional. Put shortly:
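Mitochondria isolated from 20 million RT112 cells with a kit. Exposed to 200 μM, 100 μM CCCP or 10% DMSO for 1 h at 37 °C, then kept in mitochondria preservative buffer at 37 °C. Spun after 1 h and 4 h into supernatant and pellet; pellet lysed. Cytochrome c in each fraction detected by western blot.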
On the technique in general: In western blotting, separated proteins are transferred to a membrane and probed.

The next series relates to SF-295. In words: Growth inhibition of human SF295 cells assessed as growth percent at 10 uM incubated for 48 hrs by sulforhodamine B assay relative to control. The class given is functional. The note with it: SF-295, 48 h, read-out: Activity.
For a further series, the system named is SF-268. Briefly: Growth inhibition of human SF268 cells assessed as growth percent at 10 uM incubated for 48 hrs by sulforhodamine B assay relative to control. The class given is functional. To be noted: SF-268, 48 h, read-out: Activity.
The next series relates to LOX IMVI. In words: Growth inhibition of human LOXIMVI cells assessed as growth percent at 10 uM incubated for 48 hrs by sulforhodamine B assay relative to control. Format: functional. The note with it: read-out: Activity.
Another series relates to SW-620. In words: Growth inhibition of human SW620 cells assessed as growth percent at 10 uM incubated for 48 hrs by sulforhodamine B assay relative to control. The class given is functional. The note with it: SW-620, 48 h, read-out: Activity.
The test system of series [3] is RT-112. In words: Induction of mitochondrial membrane depolarization in human RT112 cells at 200 uM measured after 2 to 4 hrs by JC-1 staining based confocal microscopy. Format: functional, cell-based. Put shortly:
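RT112 cells, 200000 per glass-bottom dish, plated overnight. Exposed to 200 μM for 45 min, then JC-1 added (final 10 μg/mL) for 15 min. Confocal live imaging, excitation 485 nm, emission 530 and 590 nm, every 15 min for 6 h. Red punctate staining taken as polarized mitochondria, green as depolarized. CCCP as positive control.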

The next series has as its system SR. Briefly: Growth inhibition of human SR cells assessed as growth percent at 10 uM incubated for 48 hrs by sulforhodamine B assay relative to control. The class given is functional. The note with it: read-out: Activity.
Series [4] relates to RT-4. In words: Growth inhibition of human RT4 cells at 500 uM measured after 1 hr by Celltiter-Glo luminescent cell viability assay relative to control. The note with it: RT-4, 1 h, read-out: GI. Format: functional. Put shortly:
as §1
Background: Cellular ATP, detected with luciferase, serves as a proxy for viable cell number.

A short description of series [5]: Toxicity in anesthetized female mouse model assessed as fibrosis at 750 to 1500 uM administered via intravesical instillation after bladder evacuation treated for 1 hr followed by repetition of the treatment after 24 hrs and measured at 24 hrs after final treatment. To be noted: in vivo, other. Put shortly: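 Female mice anesthetized, 1–3% isoflurane. Bladder evacuated, then 100 μL of 750 or 1500 μM in 10% DMSO/PBS (or vehicle) instilled by 24G angiocatheter. Catheter left in place for a 1 h dwell. Repeated after 24 h; mice sacrificed 24 h after final dose. Bladder histology read for urothelial height and layers.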

A further series concerns SNB-75. Briefly: Growth inhibition of human SNB75 cells assessed as growth percent at 10 uM incubated for 48 hrs by sulforhodamine B assay relative to control. The class given is functional. To be noted: SNB-75, 48 h, read-out: Activity.
Series [6] has as its system RT-4. Briefly: Growth inhibition of human RT4 cells at 1000 uM measured after 5 mins by Celltiter-Glo luminescent cell viability assay. Format: functional, cell-based. In a few lines:
as §1

The next series deals with OVCAR-4. In words: Growth inhibition of human OVCAR4 cells assessed as growth percent at 10 uM incubated for 48 hrs by sulforhodamine B assay relative to control. To be noted: OVCAR-4, 48 h, read-out: Activity. Format: functional.
Another series concerns NCI-H522. In words: Growth inhibition of human NCI-H522 cells assessed as growth percent at 10 uM incubated for 48 hrs by sulforhodamine B assay relative to control. Format: functional. The note with it: NCI-H522, 48 h, read-out: Activity.
The test system of another series is IGROV-1. Briefly: Growth inhibition of human IGROV1 cells assessed as growth percent at 10 uM incubated for 48 hrs by sulforhodamine B assay relative to control. To be noted: IGROV-1, 48 h, read-out: Activity. Format: functional.
A further series has as its system TCC-SUP. Briefly: Growth inhibition of human TCCSUP cells measured after 1 hr by Celltiter-Glo luminescent cell viability assay. Format: functional. In a few lines:
as §1

In another series the test system is HCC 2998. In words: Growth inhibition of human HCC2998 cells assessed as growth percent at 10 uM incubated for 48 hrs by sulforhodamine B assay relative to control. The class given is functional. To be noted: HCC 2998, 48 h, read-out: Activity.
A further series deals with CAKI-1. Briefly: Growth inhibition of human Caki1 cells assessed as growth percent at 10 uM incubated for 48 hrs by sulforhodamine B assay relative to control. The note with it: CAKI-1, 48 h, read-out: Activity. The class given is functional.

Calls of active or inactive are those of the source. No cut-off for these calls is given here.

One molecule from ChEMBL document CHEMBL4312027, “Synthesis, characterization, and biological activity of a triphenylphosphonium-containing imidazolium salt against select bladder cancer cell lines” (Eur J Med Chem, 2020) can be followed below.

For orientation: GI50 means the concentration giving 50% growth inhibition. The low end stands for more potent growth inhibition, the high end for less potent growth inhibition.

`[Br-].[Br-].c1ccc([P+](CCCc2n(Cc3ccc4ccccc4c3)c3ccccc3[n+]2Cc2ccc3ccccc3c2)(c2ccccc2)c2ccccc2)cc1`: the growth at 10 µM was 25.2% in the series with MDA-MB-435; 68.6% in the series with Hs-578T; 100% in the series with SK-MEL-2; 41.1% in the series on SF-295; 79% with SF-268; 13.8% with LOX IMVI. For the same molecule, the growth at 10 µM in the series with SW-620 was found to be 35.2%; in the series with SR, 30.8%; in the series with SNB-75 it was 91%; in the series on OVCAR-4, 74.4%; with NCI-H522, 60.2%; in the series with IGROV-1, 20.8%. Besides, the growth at 10 µM with HCC 2998 was 53.9%; in the series with CAKI-1, 79.9%. The “growth inhibition (GI)” value in the series on RT-112 [1] and in the series on RT-4 [6] was “Active” in each case. Further, the result in the series on RT-112 [2] and in the series on RT-112 [3] was Active. Also, in the series on RT-4 [4], the inhibition of growth at 500 µM stood at 100%. In [5], the Activity entry is on record as “Non-Toxic”. The molecule further showed a GI50 with TCC-SUP of 240 µM.
